ChEMBL document CHEMBL3804819, “2-(Quinolin-4-yloxy)acetamides Are Active against Drug-Susceptible and Drug-Resistant Mycobacterium tuberculosis Strains” (ACS Med Chem Lett, 2016)
Converted amounts (≈) assume the structure as drawn. The source made the active and inactive calls. No cut-off for these calls is given here.

Experiments:
HaCaT = assay: Cytotoxicity against human HaCaT cells assessed as reduction in cell viability at 20 uM after 72 hrs by MTT assay; format: cell-based
Staphylococcus aureus = assay: Antibacterial activity against Staphylococcus aureus ATCC 25923 at 20 uM; format: functional, organism-based
Pseudomonas aeruginosa = assay: Antibacterial activity against Pseudomonas aeruginosa ATCC 27853 at 20 uM; format: functional, organism-based
Escherichia coli = assay: Antibacterial activity against Escherichia coli ATCC 25922 at 20 uM; format: functional, organism-based
Vero = assay: Cytotoxicity against African green monkey Vero cells assessed as reduction in cell viability at 20 uM after 72 hrs by MTT assay; format: cell-based; details: chlorocebus sabaeus
Acinetobacter baumannii = assay: Antibacterial activity against Acinetobacter baumannii ATCC BAA 747 at 20 uM; format: functional, organism-based
[1] = system: Mycobacterium tuberculosis; assay: Antibacterial activity against Mycobacterium tuberculosis H37Rv assessed as reduction in bacterial growth after 7 days by resazurin assay; format: functional; details: for MIC: 168 h
RAW264.7 = assay: Cytotoxicity against mouse RAW264.7 cells assessed as decrease in cell viability at 5 uM after 72 hrs by MTT assay; format: cell-based; details: raw264.7, 72 h
[2] = system: Mycobacterium tuberculosis; assay: Antibacterial activity against Mycobacterium tuberculosis H37Rv infected in mouse RAW 264.7 cells assessed reduction in bacterial count per well at 5 uM after 3 days (reference value: 2.5 +/- 0.15 log10CFU); format: functional
[3] = Inhibition CYP450 in human liver microsomes by HPLC/MS/MS analysis in presence of NADPH; format: ADME
Danio rerio [4] = species on record: Danio rerio; assay: Toxicity in zebrafish embryo assessed as reduction in heart rate at 20 uM measured at 72 hrs post fertilization by stereo microscopic analysis; format: organism-based; details: in vivo
Liver = assay: Metabolic stability in human liver S9 fraction at 2 uM measured up to 30 mins by HPLC/MS/MS analysis; format: ADME, subcellular; details: s9, 0.5 h
Danio rerio [5] = species on record: Danio rerio; assay: Toxicity in zebrafish embryo assessed as reduction in heart rate at 1 uM measured at 72 hrs post fertilization by stereo microscopic analysis; format: organism-based; details: in vivo
Danio rerio [6] = species on record: Danio rerio; assay: Toxicity in zebrafish embryo assessed as reduction in heart rate at 5 uM measured at 72 hrs post fertilization by stereo microscopic analysis; format: organism-based; details: in vivo
[7] = Thermodynamic solubility of the compound at pH 1.5 after 24 hrs by HPLC analysis; format: physicochemical; details: buffer, read-out: Therm_solubility
[8] = Thermodynamic solubility of the compound at pH 7.4 after 24 hrs by HPLC analysis; format: physicochemical; details: buffer, read-out: Therm_solubility
[9] = system: Mycobacterium tuberculosis; assay: Antibacterial activity against Mycobacterium tuberculosis H37Rv ATCC 25618 assessed as reduction in bacterial growth after 6 days by resazurin assay; format: functional; details: H37Rv ATCC 25618, 144 h
Danio rerio [10] = species on record: Danio rerio; assay: Toxicity in zebrafish embryo assessed as reduction in embryo viability at 20 uM measured at 72 hrs post fertilization; format: organism-based; details: in vivo
How it was run: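 Zebrafish embryos exposed to 20 μM for 72 h; embryo survival scored.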

[11] = Selectivity index, ratio of cytotoxic activity for human HaCaT cells to MIC for Mycobacterium tuberculosis H37Rv; format: toxicity, cell-based; details: read-out: Selectivity Index
[12] = system: Mycobacterium tuberculosis; assay: Potency index, ratio of isoniazid MIC to compound MIC for Mycobacterium tuberculosis H37Rv; format: functional
[13] = Selectivity index, ratio of cardiac toxicity for zebrafish embryo to MIC for Mycobacterium tuberculosis H37Rv; details: read-out: Selectivity Index
[14] = Selectivity index, ratio of cytotoxic activity for African green monkey Vero cells to MIC for Mycobacterium tuberculosis H37Rv; format: toxicity, cell-based; details: read-out: Selectivity Index

COc1ccc2nc(C)cc(OCC(=O)Nc3ccccc3)c2c1
Activity (HaCaT): Non-toxic | Activity (Staphylococcus aureus): inactive | Activity (Pseudomonas aeruginosa): inactive | Activity (Escherichia coli): inactive | Activity (Vero): Non-toxic | Activity (Acinetobacter baumannii): inactive | MIC [1]: 0.48 µM (≈ 0.155 µg/mL)

COc1ccccc1NC(=O)COc1cc(C)nc2ccccc12
MIC [1]: > 29 µM

COc1ccc2nc(C)cc(OCC(=O)Nc3ccccc3[N+](=O)[O-])c2c1
MIC [1]: 6.79 µM (≈ 2.49 µg/mL)

COc1ccc2nc(C)cc(OCC(=O)Nc3ccc(C(F)(F)F)cc3)c2c1
Activity (HaCaT): Non-toxic | Activity (Staphylococcus aureus): inactive | Activity (Pseudomonas aeruginosa): inactive | Activity (RAW264.7): Non-toxic | Activity (Escherichia coli): inactive | Activity [2]: 1.89 log10CFU | Activity (Vero): Non-toxic | Activity (Acinetobacter baumannii): inactive | MIC [1]: 0.8 µM (≈ 0.312 µg/mL)

CO[C@H]1/C=C/O[C@@]2(C)Oc3c(C)c(O)c4c(O)c(c(/C=N/N5CCN(C)CC5)c(O)c4c3C2=O)NC(=O)/C(C)=C\C=C\[C@H](C)[C@H](O)[C@@H](C)[C@@H](O)[C@@H](C)[C@H](OC(C)=O)[C@@H]1C [RIFAMPIN]
Activity [2]: 1.58 log10CFU

COc1ccc2nc(C)cc(OCC(=O)Nc3cccc(C(F)(F)F)c3)c2c1
MIC [1]: 6.39 µM (≈ 2.49 µg/mL)

COc1ccc2nc(C)cc(OCC(=O)Nc3cccc(Cl)c3)c2c1
Activity (HaCaT): Non-toxic | Activity (Staphylococcus aureus): inactive | Activity (Pseudomonas aeruginosa): inactive | Activity (RAW264.7): Non-toxic | Activity (Escherichia coli): inactive | Activity [2]: 2.12 log10CFU | Activity (Vero): Non-toxic | Activity (Acinetobacter baumannii): inactive | MIC [1]: 0.44 µM (≈ 0.157 µg/mL)

COc1ccc2nc(C)cc(O)c2c1
Activity [1]: inactive

COc1ccc2nc(C)cc(OCC(=O)Nc3ccccc3C)c2c1
Activity (HaCaT): Non-toxic | Activity (Staphylococcus aureus): inactive | Activity (Pseudomonas aeruginosa): inactive | Activity (RAW264.7): Non-toxic | Activity (Escherichia coli): inactive | Activity [2]: 2.09 log10CFU | Activity (Vero): Non-toxic | Activity (Acinetobacter baumannii): inactive | MIC [1]: 0.46 µM (≈ 0.155 µg/mL)

NNC(=O)c1ccncc1 [ISONIAZID]
MIC [1]: 1.46 µM (≈ 0.2 µg/mL)

COc1ccc2nc(C)cc(OCC(=O)Nc3ccc(Br)cc3)c2c1
Activity (HaCaT): Non-toxic | Activity (Staphylococcus aureus): inactive | IC50 [3]: < 10 µM | Activity (Danio rerio [4]): Toxic | Stability (Liver): Stable | Activity (Pseudomonas aeruginosa): inactive | Activity (Danio rerio [5]): Non-toxic | Activity (Danio rerio [6]): Non-toxic | Activity (RAW264.7): Non-toxic | Activity (Escherichia coli): inactive | Activity [2]: 1.87 log10CFU | Activity (Vero): Non-toxic | solubility thermodynamic at 24 h [7]: 30 µM (≈ 12 µg/mL) | solubility thermodynamic at 24 h [8]: < 4.4 µM | Activity (Acinetobacter baumannii): inactive | MIC [1]: 0.1 µM (≈ 0.0401 µg/mL)

COc1ccc2nc(C)cc(OCC(=O)Nc3ccc([N+](=O)[O-])cc3)c2c1
MIC [1]: 6.79 µM (≈ 2.49 µg/mL)

COc1ccc2nc(C)cc(OCC(=O)Nc3cccc4ccccc34)c2c1
MIC [1]: 0.21 µM (≈ 0.0782 µg/mL)

COc1cccc(NC(=O)COc2cc(C)nc3ccc(OC)cc23)c1
Activity (HaCaT): Non-toxic | Activity (Staphylococcus aureus): inactive | Activity (Pseudomonas aeruginosa): inactive | Activity (Escherichia coli): inactive | Activity (Vero): Non-toxic | Activity (Acinetobacter baumannii): inactive | MIC [1]: 0.88 µM (≈ 0.31 µg/mL)

COc1ccc2nc(C)cc(OCC(=O)Nc3ccccc3OC)c2c1
Activity (HaCaT): Non-toxic | Activity (Staphylococcus aureus): inactive | Activity (Pseudomonas aeruginosa): inactive | MIC [9]: 0.7 µM (≈ 0.247 µg/mL) | Activity (RAW264.7): Non-toxic | Activity (Escherichia coli): inactive | Activity [2]: 1.61 log10CFU | Activity (Vero): Non-toxic | Activity (Acinetobacter baumannii): inactive | MIC [1]: 0.44 µM (≈ 0.155 µg/mL)

COc1ccc2nc(C)cc(OCC(=O)Nc3ccc4ccccc4c3)c2c1
Activity (HaCaT): Toxic | Activity (Staphylococcus aureus): inactive | IC50 [3]: < 10 µM | Activity (Danio rerio [4]): Toxic | Stability (Liver): Unstable | Activity (Pseudomonas aeruginosa): inactive | Activity (Danio rerio [5]): Non-toxic | Activity (Danio rerio [6]): Non-toxic | Activity (RAW264.7): Non-toxic | Activity (Danio rerio [10]): Toxic | Activity (Escherichia coli): inactive | Activity [2]: 1.93 log10CFU | Activity (Vero): Toxic | Selectivity ratio [11]: > 100 | solubility thermodynamic at 24 h [7]: 30 µM (≈ 11.2 µg/mL) | Ratio [12]: 30 | solubility thermodynamic at 24 h [8]: < 4.4 µM | Selectivity ratio [13]: > 100 | Activity (Acinetobacter baumannii): inactive | MIC [1]: 0.05 µM (≈ 0.0186 µg/mL) | Selectivity ratio [14]: > 100

COc1ccc(NC(=O)COc2cc(C)nc3ccc(OC)cc23)cc1
Activity (HaCaT): Non-toxic | Activity (Staphylococcus aureus): inactive | Activity (Pseudomonas aeruginosa): inactive | Activity (Escherichia coli): inactive | Activity (Vero): Non-toxic | Activity (Acinetobacter baumannii): inactive | MIC [1]: 0.44 µM (≈ 0.155 µg/mL)

COc1ccc2nc(C)cc(OCC(=O)Nc3ccc(Cl)cc3)c2c1
Activity (HaCaT): Non-toxic | Activity (Staphylococcus aureus): inactive | Activity (Pseudomonas aeruginosa): inactive | Activity (RAW264.7): Non-toxic | Activity (Escherichia coli): inactive | Activity [2]: 1.73 log10CFU | Activity (Vero): Non-toxic | Activity (Acinetobacter baumannii): inactive | MIC [1]: 0.44 µM (≈ 0.157 µg/mL)

COc1ccc2nc(C)cc(OCC(=O)Nc3ccc4c(c3)OCO4)c2c1
Activity (HaCaT): Non-toxic | Activity (Staphylococcus aureus): inactive | Activity (Pseudomonas aeruginosa): inactive | Activity (RAW264.7): Non-toxic | Activity (Escherichia coli): inactive | Activity [2]: 1.77 log10CFU | Activity (Vero): Non-toxic | Activity (Acinetobacter baumannii): inactive | MIC [1]: 0.42 µM (≈ 0.154 µg/mL)

COc1ccc(NC(=O)COc2cc(C)nc3ccc(OC)cc23)c(OC)c1
Activity (HaCaT): Non-toxic | Activity (Staphylococcus aureus): inactive | IC50 [3]: < 10 µM | Activity (Danio rerio [4]): Toxic | Stability (Liver): Stable | Activity (Pseudomonas aeruginosa): inactive | Activity (Danio rerio [5]): Non-toxic | Activity (Danio rerio [6]): Non-toxic | Activity (RAW264.7): Non-toxic | Activity (Escherichia coli): inactive | Activity [2]: 1.61 log10CFU | Activity (Vero): Non-toxic | solubility thermodynamic at 24 h [7]: 30 µM (≈ 11.5 µg/mL) | solubility thermodynamic at 24 h [8]: < 4.4 µM | Activity (Acinetobacter baumannii): inactive | MIC [1]: 0.15 µM (≈ 0.0574 µg/mL)

COc1ccc2c(c1)c(=O)ccn2CC(=O)Nc1ccccc1OC
MIC [1]: > 31 µM

CCc1cccc(C)c1NC(=O)COc1cc(C)nc2ccc(OC)cc12
MIC [1]: > 27 µM

COc1ccc2nc(C)cc(OCC(=O)Nc3ccccc3Cl)c2c1
Activity (HaCaT): Non-toxic | Activity (Staphylococcus aureus): inactive | Activity (Pseudomonas aeruginosa): inactive | Activity (RAW264.7): Non-toxic | Activity (Escherichia coli): inactive | Activity [2]: 1.75 log10CFU | Activity (Vero): Non-toxic | Activity (Acinetobacter baumannii): inactive | MIC [1]: 0.44 µM (≈ 0.157 µg/mL)

COc1ccc2nc(C)cc(OCC(=O)Nc3ccc(N)cc3)c2c1
MIC [1]: 7.39 µM (≈ 2.49 µg/mL)

COc1ccc2nc(C)cc(OCC(=O)NCc3ccccc3)c2c1
Activity (HaCaT): Non-toxic | Activity (Staphylococcus aureus): inactive | Activity (Pseudomonas aeruginosa): inactive | Activity (RAW264.7): Non-toxic | Activity (Escherichia coli): inactive | Activity [2]: 1.71 log10CFU | Activity (Vero): Non-toxic | Activity (Acinetobacter baumannii): inactive | MIC [1]: 1.85 µM (≈ 0.622 µg/mL)
